# Assay results as given in ChEMBL document CHEMBL1782042, “Efficient microwave-assisted synthesis and antitumor activity of novel 4,4'-methylenebis[2-(3-aryl-4,5-dihydro-1H-pyrazol-5-yl)phenols]” (Eur J Med Chem, 2011).
# Experiments:
# NCI-H226 [1] = experiment: Cytotoxicity against human NCI-H226 cells; type: cell-based
# Summary of the method: (§1)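 NCI 60 human tumour cell line screen, second stage at five concentrations (100, 10, 1.0, 0.1 and 0.01 μM). Continuous drug exposure for 48 h, with cell growth estimated by sulforhodamine B protein staining. GI50 is the drug concentration giving a 50% reduction in net protein increase relative to control cells over the incubation.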
# NCI-H460 = experiment: Cytotoxicity against human NCI-H460 cells; type: cell-based; summary of the method: as §1
# COLO 205 [2] = experiment: Cytotoxicity against human COLO205 cells; type: cell-based; summary of the method: as §1
# HCT-116 [3] = experiment: Cytotoxicity against human HCT116 cells; type: cell-based; summary of the method: as §1
# HCT-15 = experiment: Cytotoxicity against human HCT15 cells; type: cell-based; summary of the method: as §1
# HT-29 = experiment: Cytotoxicity against human HT-29 cells; type: cell-based; summary of the method: as §1
# SNB-19 = experiment: Cytotoxicity against human SNB19 cells; type: cell-based
# Summary of the method: (§2)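 NCI 60 human tumour cell line screen; five concentration levels (100, 10, 1.0, 0.1 and 0.01 μM), 48 h continuous drug exposure. Cell growth estimated by sulforhodamine B (SRB) protein staining. GI50 taken as the drug concentration giving a 50% reduction in net protein increase relative to control cells over the incubation.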
# LOX IMVI = experiment: Cytotoxicity against human LOXIMVI cells; type: cell-based; summary of the method: as §1
# HL-60(TB) = experiment: Anticancer activity against human HL-60(TB) cells after 48 hrs by sulforhodamine B assay; type: functional; settings: HL-60, 48 h; summary of the method: as §1
# K562 [4] = experiment: Anticancer activity against human K562 cells after 48 hrs by sulforhodamine B assay; type: functional; settings: K562, 48 h
# Summary of the method: (§3)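 NCI 60-cell-line in vitro screen, second stage: five concentration levels (100, 10, 1.0, 0.1 and 0.01 μM) with 48 h continuous drug exposure. Cell growth was estimated by sulforhodamine B protein staining. GI50 is the drug concentration that gives a 50% reduction in net protein increase relative to control cells over the incubation.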
# M14 = experiment: Cytotoxicity against human M14 cells; type: cell-based; summary of the method: as §1
# MDA-MB-435 = experiment: Cytotoxicity against human MDA-MB-435 cells; type: cell-based; summary of the method: as §1
# SK-MEL-2 = experiment: Cytotoxicity against human SK-MEL-2 cells; type: cell-based; summary of the method: as §1
# SK-MEL-28 = experiment: Cytotoxicity against human SK-MEL-28 cells; type: cell-based; summary of the method: as §1
# OVCAR-3 = experiment: Cytotoxicity against human OVCAR3 cells; type: cell-based; summary of the method: as §1
# OVCAR-5 = experiment: Cytotoxicity against human OVCAR5 cells; type: cell-based; summary of the method: as §1
# OVCAR-8 = experiment: Cytotoxicity against human OVCAR8 cells; type: cell-based; summary of the method: as §1
# NCI/ADR-RES = experiment: Cytotoxicity against human NCI/ADR-RES cells; type: cell-based; summary of the method: as §1
# 786-0 [5] = experiment: Cytotoxicity against human 786-0 cells; type: cell-based; summary of the method: as §1
# A498 [6] = experiment: Cytotoxicity against human A498 cells; type: cell-based; summary of the method: as §1
# ACHN = experiment: Cytotoxicity against human ACHN cells; type: cell-based; summary of the method: as §1
# CAKI-1 = experiment: Cytotoxicity against human Caki1 cells; type: cell-based; summary of the method: as §1
# SN12C = experiment: Cytotoxicity against human SN12C cells; type: cell-based; summary of the method: as §2
# HOP-62 = experiment: Anticancer activity against human HOP62 cells after 48 hrs by sulforhodamine B assay; type: functional; settings: HOP-62, 48 h; summary of the method: as §3
# NCI-H226 [7] = experiment: Anticancer activity against human NCI-H226 cells after 48 hrs by sulforhodamine B assay; type: functional; settings: NCI-H226, 48 h; summary of the method: as §3
# NCI-H322M = experiment: Anticancer activity against human NCI-H322M cells after 48 hrs by sulforhodamine B assay; type: functional; summary of the method: as §3
# NCI-H522 = experiment: Anticancer activity against human NCI-H522 cells after 48 hrs by sulforhodamine B assay; type: functional; settings: NCI-H522, 48 h; summary of the method: as §3
# COLO 205 [8] = experiment: Anticancer activity against human COLO205 cells after 48 hrs by sulforhodamine B assay; type: functional; settings: COLO 205, 48 h; summary of the method: as §3
# HCT-116 [9] = experiment: Anticancer activity against human HCT116 cells after 48 hrs by sulforhodamine B assay; type: functional; settings: HCT-116, 48 h; summary of the method: as §3
# KM12 = experiment: Anticancer activity against human KM12 cells after 48 hrs by sulforhodamine B assay; type: functional; settings: KM12, 48 h; summary of the method: as §3
# UO-31 [10] = experiment: Cytotoxicity against human UO31 cells; type: cell-based; summary of the method: as §2
# PC-3 = experiment: Cytotoxicity against human PC3 cells; type: cell-based; summary of the method: as §1
# DU-145 = experiment: Cytotoxicity against human DU145 cells; type: cell-based; summary of the method: as §1
# MCF7 [11] = experiment: Cytotoxicity against human MCF7 cells; type: cell-based; summary of the method: as §1
# MDA-MB-231 [12] = experiment: Cytotoxicity against human MDA-MB-231 cells; type: cell-based; summary of the method: as §1
# SW-620 = experiment: Anticancer activity against human SW620 cells after 48 hrs by sulforhodamine B assay; type: functional; settings: SW-620, 48 h
# Summary of the method: (§4)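 NCI 60-cell-line screen, second stage. Five concentration levels (100, 10, 1.0, 0.1 and 0.01 μM), 48 h continuous drug exposure. Cell growth was estimated by sulforhodamine B protein staining. GI50 is the concentration giving a 50% reduction in net protein increase relative to control cells over the drug incubation. Compounds entered this stage after an earlier single-dose screen.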
# SF-539 = experiment: Anticancer activity against human SF539 cells after 48 hrs by sulforhodamine B assay; type: functional; settings: SF-539, 48 h; summary of the method: as §3
# Malme-3M = experiment: Anticancer activity against human MALME-3M cells after 48 hrs by sulforhodamine B assay; type: functional; summary of the method: as §3
# SK-MEL-5 = experiment: Anticancer activity against human SK-MEL-5 cells after 48 hrs by sulforhodamine B assay; type: functional; settings: SK-MEL-5, 48 h; summary of the method: as §3
# UACC-257 = experiment: Anticancer activity against human UACC257 cells after 48 hrs by sulforhodamine B assay; type: functional; settings: UACC-257, 48 h; summary of the method: as §4
# UACC-62 = experiment: Anticancer activity against human UACC62 cells after 48 hrs by sulforhodamine B assay; type: functional; settings: UACC-62, 48 h; summary of the method: as §4
# SK-OV-3 = experiment: Anticancer activity against human SKOV3 cells after 48 hrs by sulforhodamine B assay; type: functional; settings: SK-OV-3, 48 h; summary of the method: as §3
# 786-0 [13] = experiment: Anticancer activity against human 786-0 cells after 48 hrs by sulforhodamine B assay; type: functional; settings: 786-0, 48 h; summary of the method: as §3
# A498 [14] = experiment: Anticancer activity against human A498 cells after 48 hrs by sulforhodamine B assay; type: functional; settings: A498, 48 h; summary of the method: as §3
# TK-10 = experiment: Anticancer activity against human TK10 cells after 48 hrs by sulforhodamine B assay; type: functional; settings: TK-10, 48 h; summary of the method: as §4
# UO-31 [15] = experiment: Anticancer activity against human UO31 cells after 48 hrs by sulforhodamine B assay; type: functional; settings: UO-31, 48 h; summary of the method: as §4
# MCF7 [16] = experiment: Anticancer activity against human MCF7 cells after 48 hrs by sulforhodamine B assay; type: functional; settings: MCF7, 48 h; summary of the method: as §3
# MDA-MB-231 [17] = experiment: Anticancer activity against human MDA-MB-231 cells after 48 hrs by sulforhodamine B assay; type: functional; settings: MDA-MB-231, 48 h; summary of the method: as §3
# BT-549 = experiment: Anticancer activity against human BT549 cells after 48 hrs by sulforhodamine B assay; type: functional; settings: BT-549, 48 h; summary of the method: as §3
# MDA-MB-468 = experiment: Anticancer activity against human MDA-MB-468 cells after 48 hrs by sulforhodamine B assay; type: functional; settings: MDA-MB-468, 48 h; summary of the method: as §3
# K562 [18] = experiment: Cytotoxicity against human K562 cells; type: cell-based; summary of the method: as §1
# RPMI-8226 = experiment: Cytotoxicity against human RPMI8226 cells; type: cell-based; summary of the method: as §1
# SR = experiment: Cytotoxicity against human SR cells; type: cell-based; summary of the method: as §2
# A549 = experiment: Cytotoxicity against human A549 cells; type: cell-based; summary of the method: as §1
# EKVX = experiment: Cytotoxicity against human EKVX cells; type: cell-based; summary of the method: as §1
smiles,measurement,setting,value
Oc1ccc(Cc2ccc(O)c(C3CC(c4ccc(Cl)cc4)=NN3)c2)cc1C1CC(c2ccc(Cl)cc2)=NN1 (stereo not given),LC50,NCI-H226 [1],> 100 µM
same,LC50,NCI-H460,> 100 µM
same,LC50,COLO 205 [2],> 100 µM
same,LC50,HCT-116 [3],> 100 µM
same,LC50,HCT-15,> 100 µM
same,LC50,HT-29,> 100 µM
same,LC50,SNB-19,> 100 µM
same,LC50,LOX IMVI,> 100 µM
same,GI50,HL-60(TB),2.66 µM
same,GI50,K562 [4],1.75 µM
same,LC50,M14,> 100 µM
same,LC50,MDA-MB-435,> 100 µM
same,LC50,SK-MEL-2,85.5 µM
same,LC50,SK-MEL-28,> 100 µM
same,LC50,OVCAR-3,> 100 µM
same,LC50,OVCAR-5,> 100 µM
same,LC50,OVCAR-8,> 100 µM
same,LC50,NCI/ADR-RES,> 100 µM
same,LC50,786-0 [5],> 100 µM
same,LC50,A498 [6],> 100 µM
same,LC50,ACHN,> 100 µM
same,LC50,CAKI-1,> 100 µM
same,LC50,SN12C,> 100 µM
same,GI50,HOP-62,4.16 µM
same,GI50,NCI-H226 [7],4.74 µM
same,GI50,NCI-H322M,4.17 µM
same,GI50,NCI-H522,2.95 µM
same,GI50,COLO 205 [8],5.44 µM
same,GI50,HCT-116 [9],1.85 µM
same,GI50,KM12,3.09 µM
same,LC50,UO-31 [10],> 100 µM
same,LC50,PC-3,> 100 µM
same,LC50,DU-145,> 100 µM
same,LC50,MCF7 [11],> 100 µM
same,LC50,MDA-MB-231 [12],> 100 µM
same,GI50,SW-620,3.29 µM
same,GI50,SF-539,5.82 µM
same,GI50,Malme-3M,5.08 µM
same,GI50,SK-MEL-5,3.36 µM
same,GI50,UACC-257,2.56 µM
same,GI50,UACC-62,3.16 µM
same,GI50,SK-OV-3,4.43 µM
same,GI50,786-0 [13],3.81 µM
same,GI50,A498 [14],5.37 µM
same,GI50,TK-10,5.34 µM
same,GI50,UO-31 [15],3.04 µM
same,GI50,MCF7 [16],3.04 µM
same,GI50,MDA-MB-231 [17],2.65 µM
same,GI50,BT-549,4.78 µM
same,GI50,MDA-MB-468,3.5 µM
same,LC50,K562 [18],> 100 µM
same,LC50,RPMI-8226,> 100 µM
same,LC50,SR,> 100 µM
same,LC50,A549,> 100 µM
same,LC50,EKVX,> 100 µM
